Source: ChEMBL document CHEMBL3098060, “Antitumor potential of conjugable valinomycins bearing hydroxyl sites: in vitro studies” (ACS Med Chem Lett, 2013)
Activity calls are given as the source filed them. The calls are words filed in the database; no cut-off is given here.

Legend:
C6 [1] = assay: Cytotoxicity against rat C6 cells assessed as cell survival at 0.0001 to 10 uM by MTT assay; type: functional, cell-based; conditions: TDE = time-dependent effect
Procedure, shortened: (§1)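 Cells seeded at 10,000 per well and treated with 0.0001–10 μM. Incubated at 37 °C in CO2 for 24, 48 or 72 h. Viable cells measured by MTT conversion. Time course shown at a fixed 0.01 μM.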

C6 [2] = assay: Cytotoxicity against rat C6 cells after 72 hrs by MTT assay; type: functional, cell-based; conditions: C6, 72 h
Procedure, shortened: (§2)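 Cells exposed to 0.0001–10 μM for 72 h. Viability by MTT conversion, expressed as % of cells viable. IC50 taken as the concentration giving 50% inhibition of survival, from concentration–viability profiles. Three independent experiments, each in duplicate, averaged.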

MCF7 [3] = assay: Cytotoxicity against human MCF7 cells after 72 hrs by MTT assay; type: functional, cell-based; conditions: MCF7, 72 h; procedure, shortened: as §2
HepG2 [4] = assay: Cytotoxicity against human HepG2 cells after 72 hrs by MTT assay; type: functional, cell-based; conditions: HepG2, 72 h; procedure, shortened: as §2
A2780 [5] = assay: Cytotoxicity against human A2780 cells after 72 hrs by MTT assay; type: functional, cell-based; conditions: A2780, 72 h; procedure, shortened: as §2
C6 [6] = assay: Induction of apoptosis in rat C6 cells assessed as fragmentation of mitochondrial network at 1 uM after 72 hrs by MitoTracker Red CMXRos staining-based fluorescence microscopy; type: functional, cell-based
Procedure, shortened: (§3)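 C6 glioma cells seeded at 100,000 per well and treated 72 h at 37 °C, 5% CO2, with 50 nM or 1 μM depending on compound. Mitochondria stained with 25 nM MitoTracker Red CMXRos and network morphology imaged against untreated controls. Over 10 cells examined per experiment, 3 independent experiments.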

MCF7 [7] = assay: Induction of mitochondrial membrane depolarization in human MCF7 cells after 72 hrs by JC-1 staining-based FACS flow cytometric analysis (reference value: 1%); type: functional
MCF7 [8] = assay: Cell cycle arrest in human MCF7 cells assessed as accumulation at G2/M phase at 5 uM after 24 hrs by propidium iodide staining-based FACS flow cytometric analysis (reference value: 25.92%); type: functional
MCF7 [9] = assay: Cell cycle arrest in human MCF7 cells assessed as accumulation at S phase at 5 uM after 24 hrs by propidium iodide staining-based FACS flow cytometric analysis (reference value: 9.74%); type: functional
MCF7 [10] = assay: Cell cycle arrest in human MCF7 cells assessed as accumulation at G0/G1 phase at 5 uM after 24 hrs by propidium iodide staining-based FACS flow cytometric analysis (reference value: 64.34%); type: functional
A2780 [11] = assay: Cytotoxicity against human A2780 cells assessed as cell survival at 0.0001 to 10 uM by MTT assay; type: functional, cell-based; conditions: TDE = time-dependent effect; procedure, shortened: as §1
C6 [12] = assay: Cytotoxicity against rat C6 cells assessed as cell survival after 24 to 72 hrs by MTT assay; type: functional, cell-based; procedure, shortened: as §1
C6 [13] = assay: Induction of apoptosis in rat C6 cells assessed as fragmentation of mitochondrial network at 50 nM after 72 hrs by MitoTracker Red CMXRos staining-based fluorescence microscopy; type: functional, cell-based; procedure, shortened: as §3
MCF7 [14] = assay: Cell cycle arrest in human MCF7 cells assessed as accumulation at G2/M phase at 0.05 uM after 24 hrs by propidium iodide staining-based FACS flow cytometric analysis (reference value: 25.92%); type: functional
MCF7 [15] = assay: Cell cycle arrest in human MCF7 cells assessed as accumulation at S phase at 0.05 uM after 24 hrs by propidium iodide staining-based FACS flow cytometric analysis (reference value: 9.74%); type: functional
MCF7 [16] = assay: Cell cycle arrest in human MCF7 cells assessed as accumulation at G0/G1 phase at 0.05 uM after 24 hrs by propidium iodide staining-based FACS flow cytometric analysis (reference value: 64.34%); type: functional
HepG2 [17] = assay: Cytotoxicity against human HepG2 cells assessed as cell survival at 0.0001 to 10 uM by MTT assay; type: functional, cell-based; conditions: TDE = time-dependent effect; procedure, shortened: as §1
HepG2 [18] = assay: Cytotoxicity against human HepG2 cells assessed as cell survival after 24 to 72 hrs by MTT assay; type: functional, cell-based; procedure, shortened: as §1
MCF7 [19] = assay: Cytotoxicity against human MCF7 cells assessed as cell survival after 24 to 72 hrs by MTT assay; type: functional, cell-based; procedure, shortened: as §1
MCF7 [20] = assay: Cytotoxicity against human MCF7 cells assessed as cell survival at 0.0001 to 10 uM by MTT assay; type: functional, cell-based; conditions: TDE = time-dependent effect; procedure, shortened: as §1
A2780 [21] = assay: Cytotoxicity against human A2780 cells assessed as cell survival after 24 to 72 hrs by MTT assay; type: functional, cell-based; procedure, shortened: as §1
C6 [22] = assay: Selectivity ratio of IC50 for human MCF7 cells to IC50 for rat C6 cells; type: functional
Procedure, shortened: (§4)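 Ratio of two 72 h IC50 values, each from the same MTT viability assay. A2780, MCF-7, HepG2 and rat C6 glioma cells were treated at 0.0001–10 μM. Percent viability was calculated and IC50 taken as the concentration giving 50% survival inhibition. Means are from three independent experiments run in duplicate.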

HepG2 [23] = assay: Selectivity ratio of IC50 for human MCF7 cells to IC50 for human HepG2 cells; type: functional; procedure, shortened: as §4
A2780 [24] = assay: Selectivity ratio of IC50 for human A2780 cells to IC50 for rat C6 cells; type: functional; procedure, shortened: as §4
A2780 [25] = assay: Selectivity ratio of IC50 for human A2780 cells to IC50 for human HepG2 cells; type: functional; procedure, shortened: as §4

Row | Compound | Activity (C6 [1]) | IC50 (C6 [2]) | IC50 (MCF7 [3]) | IC50 (HepG2 [4]) | IC50 (A2780 [5]) | Activity (MCF7 [7]) | Activity (MCF7 [8]) | Activity (MCF7 [9]) | Activity (MCF7 [10]) | Activity (A2780 [11]) | Activity (C6 [12]) | Activity (C6 [13]) | Activity (HepG2 [17]) | Activity (HepG2 [18]) | Activity (MCF7 [19]) | Activity (MCF7 [20]) | Activity (A2780 [21]) | other results
1 | CC(C)[C@@H]1NC(=O)[C@H](C)OC(=O)[C@@H](C(C)C)NC(=O)[C@@H](C(C)(C)O)OC(=O)[C@H](C(C)C)NC(=O)[C@H](C)OC(=O)[C@@H](C(C)C)NC(=O)[C@@H](C(C)C)OC(=O)[C@H](C(C)C)NC(=O)[C@H](C)OC(=O)[C@@H](C(C)C)NC(=O)[C@@H](C(C)C)OC1=O | tde | 175 nM | > 10000 nM | 197 nM | > 10000 nM | 8.9% | 19.76% | 24.6% | 55.63% | – | – | – | – | – | – | – | – | Activity (C6 [6]): Active
2 | CC(C)[C@@H]1NC(=O)[C@H](C)OC(=O)[C@@H](C(C)C)NC(=O)[C@@H](C(C)C)OC(=O)[C@H](C(C)C)NC(=O)[C@H](C)OC(=O)[C@@H](C(C)(C)O)NC(=O)[C@@H](C(C)C)OC(=O)[C@H](C(C)C)NC(=O)[C@H](C)OC(=O)[C@@H](C(C)C)NC(=O)[C@@H](C(C)C)OC1=O | tde | 2.4 nM | 3850 nM | 4.3 nM | 4530 nM | 12.1% | – | – | – | tde | Dose-dependent effect | Active | tde | Dose-dependent effect | Dose-dependent effect | tde | Dose-dependent effect | Activity (MCF7 [14]): 21.49%; Activity (MCF7 [15]): 23.07%; Activity (MCF7 [16]): 55.44%
3 | CC(C)[C@@H]1NC(=O)[C@H](C)OC(=O)[C@@H](C(C)C)NC(=O)[C@@H](C(C)C)OC(=O)[C@H](C(C)C)NC(=O)[C@H](C)OC(=O)[C@@H](C(C)C)NC(=O)[C@@H](C(C)C)OC(=O)[C@H](C(C)C)NC(=O)[C@H](C)OC(=O)[C@@H](C(C)C)NC(=O)[C@@H](C(C)C)OC1=O [VALINOMYCIN] | tde | 0.4 nM | 1770 nM | 0.8 nM | 2180 nM | 16% | 18.15% | 25.79% | 56.07% | tde | Dose-dependent effect | Active | tde | Dose-dependent effect | Dose-dependent effect | tde | Dose-dependent effect | Ratio IC50 (C6 [22]): 3; Ratio IC50 (HepG2 [23]): 3; Ratio IC50 (A2780 [24]): 3; Ratio IC50 (A2780 [25]): 3
4 | CC(C)[C@@H]1NC(=O)[C@H](C)OC(=O)[C@@H](C(C)C)NC(=O)[C@@H](C(C)C)OC(=O)[C@H](C(C)(C)O)NC(=O)[C@H](C)OC(=O)[C@@H](C(C)C)NC(=O)[C@@H](C(C)C)OC(=O)[C@H](C(C)C)NC(=O)[C@H](C)OC(=O)[C@@H](C(C)C)NC(=O)[C@@H](C(C)C)OC1=O | tde | 2.9 nM | 3910 nM | 4.9 nM | 2510 nM | 15.6% | 16.9% | 25.57% | 57.53% | tde | Dose-dependent effect | Active | tde | Dose-dependent effect | Dose-dependent effect | tde | Dose-dependent effect | –
